Here are results for 12 compounds from publication PMC12100521 (Chemical Science, 2025).

Each structure is given as a SMILES string. Where “and” joins values, the source holds several entries; their conditions need not be identical. Equal entries are not always repeated.

For test [1], the target named is CYP125MRCA. Briefly: UV-Vis difference-spectrum substrate titration. The test is classed as binding. Particulars: read-out: Kd (Hill model), Table 1.
In test [2] the test system is CYP125MRCA. The test is described as follows: UV-Vis spin-state. The test is classed as binding. Particulars: 30 °C, enzyme ~2 μM.
Test [3] concerns CYP125MRCAAlt. The test is described as follows: UV-Vis spin-state shift binding screen after imidazole treatment. Particulars: enzyme pre-treated with imidazole (~1.3 mM).
Test [4] relates to CYP125MRCA. The test is described as follows: In vitro oxidation assay, spinach ferredoxin/ferredoxin reductase/NADPH, GC-MS. The test is classed as biochemical. To be noted: substrate 100 μM, enzyme 2 μM, 20 h, room temperature.
Test [5] has as its target CYP125A1. To be noted: read-out: Kd CYP125A1; cited from earlier work.
The next test deals with MmarCYP125A7. To be noted: cited from earlier work.
Test [6] deals with CYP125MRCAAlt. The test is described as follows: In vitro oxidation assay, spinach ferredoxin/ferredoxin reductase/NADPH, GC-MS. Format: biochemical. To be noted: reconstituted spinach ferredoxin/reductase/NADPH system. In short, it runs like this: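 Enzyme (2 μM in the method text) and substrate (100 μM) were equilibrated 3 min at room temperature in oxygenated 50 mM Tris, pH 7.4. Added G6P (5 mM), G6PDH (0.7 U/mL), ferredoxin (4 μM), reductase (0.2 U/mL) and catalase (0.03 mg/mL), then NADPH (1 mM). Ran 20 h, quenched with HCl, octanoic acid internal standard, ethyl acetate extraction, BSTFA/TMCS derivatisation, products assigned by mass spectra and retention times.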

Test [7] has as its system CYP125A1, CYP125A6 and CYP125A7. To be noted: cited from earlier work.
Test [8] concerns CYP125A1. Particulars: cited from earlier work.
Another test relates to Mtb CYP125A1. To be noted: cited from earlier work.
The subject of test [9] is CYP125MRCA. Format: biochemical. To be noted: 1 : 1 mixture of substrates.

For `CC[C@H](/C=C/[C@@H](C)[C@H]1CC[C@H]2[C@@H]3CC=C4C[C@@H](O)CC[C@]4(C)[C@H]3CC[C@]12C)C(C)C` [stigmasterol], the equilibrium dissociation constant (Kd) at CYP125MRCA [1] stood at 2.04 ± 0.12 µM. The “Substrate-induced shift of the Soret band (LS to HS)” value (“Substrate-induced shift” for short) in the test on CYP125MRCA [2] is “complete shift of the Soret band to the high spin peak at ∼391 nm”.

`CC(C)CCC[C@@H](C)[C@H]1CC[C@H]2[C@@H]3[C@H](O)C=C4C[C@@H](O)CC[C@]4(C)[C@H]3CC[C@]12C` [7α-hydroxycholesterol]: in the test with CYP125MRCA [2], the “Substrate-induced shift” value is reported as “Complete or near-complete spin-state shifts”.

As to `CC(C)CCC[C@@H](C)[C@H]1CC[C@H]2[C@@H]3CCC4=CC(=O)CC[C@]4(C)[C@H]3CC[C@]12C` [cholest-4-en-3-one], the Kd on CYP125MRCA [1] was 0.85 ± 0.02 µM; at CYP125A1 [5] it was 1.18 ± 0.11 µM; on MmarCYP125A7, 0.7 ± 0.4 µM. Also, in the test on CYP125MRCA [2], the “Substrate-induced shift” value is listed as “completely shift the Soret band to ∼390 nm”. Also, the “Binding detected by shift back to HS peak” value in the test with CYP125MRCAAlt [3] is recorded as “found to bind”. In the test on CYP125MRCA [4], the “Oxidation by CYP125MRCA (products by GC-MS)” value was “able to oxidise”.

Turning to `CC(C)CCC[C@@H](C)[C@H]1CC[C@H]2[C@@H]3C[C@@H]4O[C@@]45C[C@@H](O)CC[C@]5(C)[C@H]3CC[C@]12C` [5,6α-epoxycholesterol], the “Substrate-induced shift” value in the test on CYP125MRCA [2] is given as “Complete or near-complete spin-state shifts”.

Take `C=C1CC[C@H](O)C/C1=C/C=C1\CCC[C@]2(C)[C@@H]([C@H](C)CCCC(C)C)CC[C@@H]12` [vitamin D3, cholecalciferol]: at CYP125MRCA [1], the dissociation constant (Kd) was 1.6 ± 0.22 µM. Moreover, in the test with CYP125MRCA [2], the “Substrate-induced shift” value was “complete shift in the Soret band to HS”. In the test on CYP125MRCAAlt [3], the “Binding detected by shift back to HS peak” value is given as “found to bind”. Moreover, the “Oxidation by CYP125MRCA (products by GC-MS)” value in the test on CYP125MRCA [4] was “oxidised by CYP125MRCA into four hydroxylation products and one partially underivatised alcohol product”. For the same compound, the “Oxidation by CYP125MRCAAlt (products by GC-MS)” value in the test on CYP125MRCAAlt [6] is “No 25- or 26-hydroxylation activity”. Also, in test [7], the “Spectral shift in the Soret band” value was “does not induce a spectral shift in the Soret band”. Also, in the test on CYP125A1 [8], the “Oxidation of vitamin D3 by CYP125A1” value is recorded as “does not oxidise”.

With `CC(C)[C@H](C)CC[C@@H](C)[C@H]1CC[C@H]2[C@@H]3CC=C4C[C@@H](O)CC[C@]4(C)[C@H]3CC[C@]12C` [campesterol], at CYP125MRCA [1], the Kd was 4.19 ± 0.05 µM. The “Substrate-induced shift” value with CYP125MRCA [2] was “complete shift of the Soret band to the high spin peak at ∼391 nm”. Further, in the test on CYP125MRCA [4], the “Oxidation by CYP125MRCA (products by GC-MS)” value is reported as “able to effectively oxidise”.

As for `CC(C)=CCC[C@@H](C)[C@H]1CC[C@H]2[C@@H]3CC=C4C[C@@H](O)CC[C@]4(C)[C@H]3CC[C@]12C` [desmosterol], in the test on CYP125MRCA [2], the “Substrate-induced shift” value is “minimal perturbations of the heme centre”.

Consider `CC(C)CCC[C@@H](C)[C@H]1CC[C@H]2[C@@H]3[C@@H](O)C=C4C[C@@H](O)CC[C@]4(C)[C@H]3CC[C@]12C` [7β-hydroxycholesterol], for which the “Substrate-induced shift” value with CYP125MRCA [2] is reported as “Complete or near-complete spin-state shifts”.

Consider `CC(C)CCC[C@@H](C)[C@H]1CC[C@H]2[C@@H]3CC=C4C[C@@H](O)CC[C@]4(C)[C@H]3CC[C@]12C` [cholesterol], for which the Kd was 2 ± 0.05 µM at CYP125MRCA [1] and 0.11 ± 0.06 µM on CYP125A1 [5]. Besides, the “Substrate-induced shift” value in the test with CYP125MRCA [2] was “completely shift the Soret band to ∼390 nm”. Besides, in the test on CYP125MRCAAlt [3], the “Binding detected by shift back to HS peak” value is listed as “found to bind”. For the same compound, the “Oxidation by CYP125MRCA (products by GC-MS)” value in the test with CYP125MRCA [4] was “able to oxidise and 26-cholestenoic acid being the major product”. Besides, in the test on CYP125MRCAAlt [6], the “Oxidation by CYP125MRCAAlt (products by GC-MS)” value was “able to oxidise cholesterol, albeit with a lower efficiency and 26-hydroxycholesterol being the major product”. Further, in the test on Mtb CYP125A1, the “Preference for cholesterol over sitosterol” value was 1.8 fold.

For the compound `CC(C)CCC[C@@H](C)[C@H]1CC[C@H]2[C@@H]3C(=O)C=C4C[C@@H](O)CC[C@]4(C)[C@H]3CC[C@]12C` [7-ketocholesterol], the “Substrate-induced shift” value in the test on CYP125MRCA [2] is given as “Complete or near-complete spin-state shifts”.

For the compound `CC(C)[C@@H](C)/C=C/[C@@H](C)[C@H]1CC[C@H]2C3=CC=C4C[C@@H](O)CC[C@]4(C)[C@H]3CC[C@]12C` [ergosterol], in the test on CYP125MRCA [2], the “Substrate-induced shift” value was “minimal perturbations of the heme centre”.

Consider `CC[C@H](CC[C@@H](C)[C@H]1CC[C@H]2[C@@H]3CCC4=CC(=O)CC[C@]4(C)[C@H]3CC[C@]12C)C(C)C` [stigmast-4-en-3-one], for which, at CYP125MRCA [1], the Kd was determined as 1.61 ± 0.11 µM. Moreover, in the test on CYP125MRCA [2], the “Substrate-induced shift” value is “complete shift of the Soret band to the high spin peak at ∼391 nm”. In addition, the “Binding detected by shift back to HS peak” value in the test with CYP125MRCAAlt [3] is “found to bind”. In addition, the “Preference for stigmast-4-en-3-one versus cholest-4-en-3-one” value in the test on CYP125MRCA [9] is recorded as 3.2 fold.
